Assays:
MCF7 [1] = assay: Cytotoxicity in human MCF7 cells assessed as reduction in cell viability incubated for 68 hrs by MTT assay; type: functional, cell-based; conditions: MCF7, 68 h
Outline: (§1)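 Cells were trypsinised and seeded at 5x10^3 cells/well. Compound was added at 0, 0.1, 0.3, 1, 3, 10, 30 and 100 µM for 68 h. MTT (4 mg/mL solution) was then added for 4 h, and the formazan was dissolved in DMSO. Absorbance read at 570 nm. IC50 was derived from % survival across the eight concentrations. Mean ± SD of three independent experiments, each in triplicate.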

ZR-75-1 = assay: Cytotoxicity in human ZR-75-1 cells assessed as reduction in cell viability incubated for 68 hrs by MTT assay; type: functional, cell-based; conditions: ZR-75-1, 68 h; outline: as §1
BT-20 = assay: Cytotoxicity in human BT20 cells assessed as reduction in cell viability incubated for 68 hrs by MTT assay; type: functional, cell-based; conditions: BT-20, 68 h; outline: as §1
MDA-MB-231 = assay: Cytotoxicity in human MDA-MB-231 cells assessed as reduction in cell viability incubated for 68 hrs by MTT assay; type: functional, cell-based; conditions: MDA-MB-231, 68 h; outline: as §1
DU-145 = assay: Cytotoxicity in human DU145 cells assessed as reduction in cell viability incubated for 68 hrs by MTT assay; type: functional, cell-based; conditions: DU-145, 68 h; outline: as §1
PANC-1 = assay: Cytotoxicity in human PANC1 cells assessed as reduction in cell viability incubated for 68 hrs by MTT assay; type: functional, cell-based; conditions: PANC-1, 68 h; outline: as §1
2008 = assay: Cytotoxicity in human OV2008 cells assessed as reduction in cell viability incubated for 68 hrs by MTT assay; type: functional, cell-based; conditions: Homo sapiens, 2008, 68 h; outline: as §1
A2780 = assay: Cytotoxicity in human A2780 cells assessed as reduction in cell viability incubated for 68 hrs by MTT assay; type: functional, cell-based; conditions: A2780, 68 h; outline: as §1
[2] = Cytotoxicity in human CRL1459 cells assessed as reduction in cell viability incubated for 68 hrs by MTT assay; type: cell-based; outline: as §1
HEK293 = assay: Cytotoxicity in HEK293 cells assessed as reduction in cell viability incubated for 68 hrs by MTT assay; type: cell-based; conditions: Homo sapiens, HEK293, 68 h; outline: as §1
CHO = assay: Cytotoxicity in CHO cells assessed as reduction in cell viability incubated for 68 hrs by MTT assay; type: cell-based; conditions: Cricetulus griseus; outline: as §1
MCF7 [3] = assay: Potency index, ratio of IC50 for silybin to IC50 for test compound for cytotoxicity in human MCF7 cells assessed as reduction in cell viability incubated for 68 hrs by MTT assay; type: functional

SMILES | IC50 (MCF7 [1]) [µM] | IC50 (ZR-75-1) [µM] | IC50 (BT-20) [µM] | IC50 (MDA-MB-231) [µM] | IC50 (DU-145) [µM] | IC50 (PANC-1) [µM] | IC50 2008 [µM] | IC50 (A2780) [µM] | IC50 [2] [µM] | IC50 (HEK293) [µM] | IC50 (CHO) [µM] | Ratio IC50 (MCF7 [3])
O=C(/C=C/c1cccc(OCc2ccccc2)c1)c1ccc(Br)cc1 | 6.5 | 6.5 | 7.4 | 6.4 | 5.7 | 2.1 | 1 | 1.8 | 5.3 | 5.4 | 9 | 
COc1cc(C2Oc3cc(/C=C/C(=O)c4ccccc4O)ccc3OC2CO)ccc1O (stereo not given) | 12.1 |  |  |  |  |  |  |  |  |  |  | 
Cc1ccc(C(=O)/C=C/c2cccc(OCc3ccccc3)c2)cc1 | 21.7 | 25.8 | 61 | 15.6 | 25.6 | 41.6 | 12.9 | 20.5 | 19.8 | 8.2 | 26.4 | 
O=C(/C=C/c1cccc(OCc2ccccc2)c1)c1ccc(Cl)cc1 | 24.8 | 20 | 63.2 | 21.5 | 43.4 | 21.3 | 20 | 56.4 | 12.8 | 22.8 | 43.6 | 
O=C(/C=C/c1cccc(OCc2ccccc2)c1)c1ccc(Cl)c(Cl)c1Cl | 2.4 | 6.2 | 3.9 | 2.4 | 6.4 | 2.4 | 1.5 | 1.5 | 2.5 | 2.4 | 8.6 | 
COc1ccc(C(=O)/C=C/c2cccc(OCc3ccccc3)c2)cc1 | 6 | 19.9 | 38.3 | 12.4 | 51.3 | 44.3 | 17.2 | 38.1 | 25.4 | 79.8 | 22.9 | 
O=C(/C=C/c1cccc(OCc2ccccc2)c1)c1ccc([N+](=O)[O-])cc1 | 17.5 | 37.7 | 80.9 | 23.3 | 52.5 | 25.4 | 49 | 56.4 | 26 | 59.3 | 82.4 | 
O=C(/C=C/c1cccc(OCc2ccccc2)c1)c1ccc(Cl)cc1Cl | 9.4 | 9.4 | 19.2 | 6.8 | 27.3 | 27.2 | 5.2 | 21.4 | 7.8 | 24.9 | 27.5 | 
O=C(/C=C/c1cccc(OCc2ccccc2)c1)c1ccccc1 | 9.8 | 8.5 | 25.5 | 20 | 42.4 | 23.5 | 4.9 | 6.7 | 7.8 | 14.1 | 22 | 
COc1cc([C@H]2Oc3cc([C@H]4Oc5ccccc5C(=O)[C@@H]4O)ccc3O[C@@H]2CO)ccc1O | 13.8 |  |  |  |  |  |  |  |  |  |  | 
O=C(/C=C/c1cccc(OCc2ccccc2)c1)c1cccc(Br)c1 | 7.9 | 8.3 | 7.1 | 6.9 | 9.1 | 6.4 | 5.7 | 6.3 | 7.2 | 7.1 | 9.2 | 
O=C(/C=C/c1cccc(OCc2ccccc2)c1)c1ccccc1Br | 1.6 | 2.9 | 1.8 | 1.8 | 3 | 61.2 | 1.2 | 2.5 | 2.4 | 2.2 | 9.1 | 142
COc1cc([C@H]2Oc3cc([C@H]4Oc5cc(O)cc(O)c5C(=O)[C@@H]4O)ccc3O[C@@H]2CO)ccc1O [SILYBIN A] | 223 |  |  |  |  |  |  |  |  |  |  | 
O=C(/C=C/c1ccccc1)c1ccccc1 [CHALCONE] | 12.6 | 13.7 | 21.1 | 6.7 | 50.1 | 26 | 33.4 | 67.5 | 6.4 | 10.7 | 23 | 
